From ChEMBL document CHEMBL4118027, “Preussilides A-F, Bicyclic Polyketides from the Endophytic Fungus Preussia similis with Antiproliferative Activity” (J Nat Prod, 2017)
Converted amounts (≈) assume the structure as drawn. The source made the active and inactive calls. The rule behind the calls is not given here.

How the values were obtained:
Rhodotorula glutinis = assay: Antifungal activity against Rhodotorula glutinis DSM 10134 by serial dilution method; assay type: functional, organism-based
Pseudomonas aeruginosa = assay: Antibacterial activity against Pseudomonas aeruginosa PA14 by serial dilution method; assay type: functional, organism-based
[1] = tested on: Mycolicibacterium smegmatis; assay: Antibacterial activity against Mycobacterium smegmatis ATCC 700084 by serial dilution method; assay type: functional, organism-based
PC-3 = assay: Cytotoxicity against human PC3 cells assessed as reduction in cell viability after 5 days by MTT assay; assay type: functional, cell-based; details: PC-3, 120 h
Outline: (§1)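 MTT viability assay run over 5 days on a panel of eight lines (L929, KB3.1, A431, A549, SKOV-3, PC-3, MCF-7, U2OS). IC50 values were derived.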

Mucor hiemalis = assay: Antifungal activity against Mucor hiemalis DSM 2656 by serial dilution method; assay type: functional, organism-based
[2] = tested on: Schizosaccharomyces pombe; assay: Antifungal activity against Schizosaccharomyces pombe DSM 70572 by serial dilution method; assay type: functional, organism-based
Bacillus subtilis = assay: Antibacterial activity against Bacillus subtilis DSM 10 by serial dilution method; assay type: functional, organism-based
[3] = tested on: Chromobacterium violaceum; assay: Antibacterial activity against Chromobacterium violaceum DSM 30191 by serial dilution method; assay type: functional, organism-based
KB 3-1 = assay: Cytotoxicity against human KB3-1 cells assessed as reduction in cell viability after 5 days by MTT assay; assay type: functional, cell-based; details: KB 3-1, 120 h; outline: as §1
SK-OV-3 = assay: Cytotoxicity against human SKOV3 cells assessed as reduction in cell viability after 5 days by MTT assay; assay type: functional, cell-based; details: SK-OV-3, 120 h; outline: as §1
Yamadazyma tenuis = assay: Antifungal activity against Candida tenuis MUCL 29892 by serial dilution method; assay type: functional, organism-based
Micrococcus luteus = assay: Antibacterial activity against Micrococcus luteus DSM 1790 by serial dilution method; assay type: functional, organism-based
Wickerhamomyces anomalus = assay: Antifungal activity against Pichia anomala DSM 6766 by serial dilution method; assay type: functional, organism-based
A-431 = assay: Cytotoxicity against human A431 cells assessed as reduction in cell viability after 5 days by MTT assay; assay type: functional, cell-based; details: A-431, 120 h; outline: as §1
Lepidium sativum = assay: Phytotoxicity against Lepidium sativum assessed as inhibition of seedling germination at 100 ug/disk; assay type: functional, organism-based
L929 [4] = assay: Induction of nuclear fragmentation in mouse L929 cells at cytotoxic IC50 by DAPI staining based microscopic method; assay type: functional, cell-based
Caenorhabditis elegans = assay: Nematicidal activity against Caenorhabditis elegans up to 100 ug/ml; assay type: functional, organism-based
Escherichia coli = assay: Antibacterial activity against Escherichia coli DSM 498 by serial dilution method; assay type: functional, organism-based
Setaria italica = assay: Phytotoxicity against Setaria italica assessed as inhibition of seedling germination at 100 ug/disk; assay type: functional, organism-based
U2OS [5] = assay: Cytotoxicity against human U2OS cells assessed as reduction in cell viability after 5 days by MTT assay; assay type: functional, cell-based; details: 120 h; outline: as §1
MCF7 = assay: Cytotoxicity against human MCF7 cells assessed as reduction in cell viability after 5 days by MTT assay; assay type: functional, cell-based; details: MCF7, 120 h; outline: as §1
Candida albicans = assay: Antifungal activity against Candida albicans DSM 1665 by serial dilution method; assay type: functional, organism-based
A549 = assay: Cytotoxicity against human A549 cells assessed as reduction in cell viability after 5 days by MTT assay; assay type: functional, cell-based; details: A549, 120 h; outline: as §1
L929 [6] = assay: Cytotoxicity against mouse L929 cells assessed as reduction in cell viability after 5 days by MTT assay; assay type: functional, cell-based; details: L929, 120 h; outline: as §1
Staphylococcus aureus = assay: Antibacterial activity against Staphylococcus aureus DSM 346 by serial dilution method; assay type: functional, organism-based
Aspergillus fumigatus = assay: Antifungal activity against Aspergillus fumigatus DSM 819 by serial dilution method; assay type: functional
Sclerotinia sclerotiorum [7] = assay: Antifungal activity against Sclerotinia sclerotiorum DSM 1946 at 20 ug/disk after 5 days by disk diffusion assay; assay type: functional, organism-based
Outline: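 Disk diffusion on YMG medium seeded with a mycelial suspension of the non-sporulating fungus; paper disks loaded with test material; inhibition zone diameter in mm read after 5 days.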

U2OS [8] = assay: Induction of morphological changes in human U2OS cells at 0.5 ug/ml after 24 hrs by DAPI staining based immunofluorescence microscopic method
U2OS [9] = assay: Cell cycle arrest in human U2OS cells assessed as accumulation at sub-G1 phase at 5 to 10 ug/ml after 18 hrs by propidium iodide staining based flow cytometry; assay type: functional
Outline: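 U2OS were seeded at 7 × 10^5/well in six-well plates and exposed to 5 or 10 μg/mL for 18 h after spreading, with untreated and DMSO mock controls. Cells were trypsinized, fixed in 2% PFA/PBS, then in ice-cold methanol 30 min. Staining: anti-tubulin/anti-lamin antibodies plus RNase A and propidium iodide. Flow cytometry assigned G1, S, G2-M and sub-G1 by DNA content.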

U2OS [10] = assay: Induction of morphological changes in human U2OS cells assessed as aberrantly sized cells with abnormal small nuclei formation at 0.5 ug/ml after 24 hrs by DAPI staining based immunofluorescence microscopic method; assay type: functional, cell-based
Outline: (§2)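 U2OS in DMEM (4.5 g/L glucose, 10% FBS), 37 °C, 7% CO2, seeded 3 × 10^4/well on fibronectin-coated coverslips and adhered 16 h. Treated 24 h at 0.25, 0.5, 2.5, 5 or 10 μg/mL (diluted from 1 mg/mL DMSO stock), DMSO control. Fixed in 4% PFA/PBS 20 min; anti-α-tubulin (DM1A), phalloidin-Alexa 488 and DNA stain; immunofluorescence imaging.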

Mucor plumbeus = assay: Antifungal activity against Mucor plumbeus MUCL 49355 by serial dilution method; assay type: functional
U2OS [11] = assay: Induction of morphological changes in human U2OS cells assessed as multipolar and duplicated spindle formation at 0.5 ug/ml after 24 hrs by DAPI staining based immunofluorescence microscopic method; assay type: functional, cell-based; outline: as §2
Sclerotinia sclerotiorum [12] = assay: Antifungal activity against Sclerotinia sclerotiorum DSM 1946 at 100 ug/disk after 5 days by disk diffusion assay; assay type: functional; details: DSM 1946, 120 h, read-out: IZ
Outline: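 Disk diffusion on YMG medium seeded with a mycelial suspension of the non-sporulating test fungus. Paper disks carried […] compound. Nystatin at 20 μg/disk was the positive control. Inhibition zone diameter (mm) was read after 5 days.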

U2OS [13] = assay: Induction of apoptosis in human U2OS cells assessed as caspase-3/7 cleavage at 250 nM after 16 hrs by caspase-3/7 green reagent based flow cytometry (reference value: 8.04%); assay type: functional

Compound	Activity (Rhodotorula glutinis)	Activity (Pseudomonas aeruginosa)	Activity [1]	IC50 (PC-3)	Activity (Mucor hiemalis)	Activity [2]	Activity (Bacillus subtilis)	Activity [3]	IC50 (KB 3-1)	IC50 (SK-OV-3)	Activity (Yamadazyma tenuis)	Activity (Micrococcus luteus)	Activity (Wickerhamomyces anomalus)	IC50 (A-431)	Activity (Lepidium sativum)	Activity (L929 [4])	IC50 (U2OS [5])	IC50 (MCF7)	IC50 (A549)	IC50 (L929 [6])	further results
CC(=O)CC1=C(C)C=C2C[C@@H](C)C(=O)[C@@H](C)[C@@H]2[C@H]1/C=C(C)/C=C(C)\C=C\C(=O)O	inactive	inactive	inactive	45.4 µM	inactive	inactive	inactive	inactive	17.4 µM	20.2 µM	inactive	inactive	inactive	17.9 µM	inactive	Active	> 2520 µM	15.4 µM	47.9 µM	24.7 µM	Activity (Caenorhabditis elegans): inactive; Activity (Escherichia coli): inactive; Activity (Setaria italica): inactive; Activity (Candida albicans): inactive; Activity (Staphylococcus aureus): inactive
C[C@@H]1C[C@@H]([C@H](O)CC2CC(=O)NC(=O)C2)C(=O)[C@@H](C)C1 [CYCLOHEXIMIDE]	–	–	–	–	–	–	–	–	–	–	–	–	–	–	–	–	–	–	–	–	MIC (Aspergillus fumigatus): 33.3 µg/mL (≈ 118 µM)
COC(=O)/C=C/C(C)=C/C(C)=C/[C@H]1C(C[C@H](C)O)=C(C)C=C2C[C@@H](C)C(=O)[C@@H](C)[C@@H]21	inactive	inactive	inactive	41.2 µM	inactive	inactive	inactive	inactive	23 µM	29.1 µM	inactive	inactive	inactive	55.8 µM	inactive	Active	> 2430 µM	55.8 µM	41.2 µM	80 µM	Activity (Caenorhabditis elegans): inactive; Activity (Escherichia coli): inactive; Activity (Setaria italica): inactive; Activity (Candida albicans): inactive; Activity (Staphylococcus aureus): inactive
COC(=O)/C=C/C(C)=C/C(C)=C/[C@H]1C(CC(C)=O)=C(C)C=C2C[C@@H](C)C(=O)[C@@H](C)[C@@H]21	inactive	inactive	inactive	> 2440 µM	inactive	inactive	inactive	inactive	51.2 µM	> 2440 µM	inactive	inactive	inactive	> 2440 µM	inactive	Active	22.2 µM	> 2440 µM	> 2440 µM	53.6 µM	Activity (Caenorhabditis elegans): inactive; Activity (Escherichia coli): inactive; Activity (Setaria italica): inactive; Activity (Candida albicans): inactive; Activity (Staphylococcus aureus): inactive
NYSTATIN	–	–	–	–	–	–	–	–	–	–	–	–	–	–	–	–	–	–	–	–	inhibition zone (IZ) (Sclerotinia sclerotiorum [7]): 32 mm
C/C(=C\c1csc(C)n1)[C@@H]1C[C@@H]2O[C@]2(C)CCC[C@H](C)[C@H](O)[C@@H](C)C(=O)C(C)(C)[C@@H](O)CC(=O)O1 [PATUPILONE]	–	–	–	0.00025 µM	–	–	–	–	6.1e-05 µM	2.36e-05 µM	–	–	–	7.3e-05 µM	–	–	0.000104 µM	0.00015 µM	0.00015 µM	0.0017 µM	–
CC1=C(C[C@H](C)O)[C@H](/C=C(C)/C=C(C)/C=C/C(=O)O)[C@@H]2C(=C1)C[C@@H](C)C(=O)[C@H]2C	inactive	inactive	inactive	47.7 µM	inactive	inactive	inactive	inactive	6 µM	22.6 µM	inactive	inactive	inactive	20.3 µM	inactive	Active	7.03 µM	24.3 µM	60.3 µM	6.5 µM	MIC (Aspergillus fumigatus): 35.5 µg/mL (≈ 89.1 µM); Activity (U2OS [8]): Active; Activity (U2OS [9]): Active; Activity (U2OS [10]): Active; Activity (Caenorhabditis elegans): inactive; Activity (Escherichia coli): inactive; Activity (Setaria italica): inactive; MIC (Mucor plumbeus): 150 µg/mL (≈ 376 µM); Activity (U2OS [11]): Active; zone of inhibition at 100 µg/disc (Sclerotinia sclerotiorum [12]): 28 mm; Activity (Candida albicans): inactive; Activity (Staphylococcus aureus): inactive
CN[C@@H]1C[C@H]2O[C@@](C)([C@@H]1OC)n1c3ccccc3c3c4c(c5c6ccccc6n2c5c31)C(=O)NC4 [STAUROSPORINE]	–	–	–	–	–	–	–	–	–	–	–	–	–	–	–	–	–	–	–	–	Activity (U2OS [13]): 22.6%
CC(=O)CC1=C(C)C=C2C[C@@H](C)[C@@H](O)[C@@H](C)[C@@H]2[C@H]1/C=C(C)/C=C(C)/C=C/C(=O)O	inactive	inactive	inactive	60.2 µM	inactive	inactive	inactive	inactive	11.3 µM	32.4 µM	inactive	inactive	inactive	35.1 µM	inactive	Active	> 2510 µM	22.1 µM	70.3 µM	17.3 µM	Activity (Caenorhabditis elegans): inactive; Activity (Escherichia coli): inactive; Activity (Setaria italica): inactive; Activity (Candida albicans): inactive; Activity (Staphylococcus aureus): inactive
